Data on 1 molecule can be found in ChEMBL document CHEMBL4011639, “Discovery of Novel Nucleotide Prodrugs with Improved Potency Against HCV Variants Carrying NS5B S282T Mutation” (J Med Chem, 2017).

Data set [1] concerns Mus musculus. The data set can be described thus: Acute toxicity in ICR mouse assessed as mortality at 150 to 1800 mg/kg, administered via oral gavage measured once a day over 14 days. The format is organism-based. The note with it: in vivo, 336 h. An outline of the steps: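 ICR mice, 22−25 g, 5 per sex per group. Single oral gavage at 150, 500, 1200 or 1800 mg/kg in vehicle of 30% PEG400/30% Tween 20/20% corn oil/20% water, with a vehicle control. Mortality, morbidity, clinical signs and body weight change recorded once daily for 14 days.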

Data set [2] in a line: Half life in human plasma […] by LC/MS/MS analysis. The data set is classed as ADME, cell-free. An outline of the steps:
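Pooled human plasma adjusted to pH 7.4 and prewarmed, then spiked to 2 μM final from a 200 μM DMSO working solution, in duplicate. Sampled at 0, 10, 30, 60 and 120 min and quenched with acetonitrile containing tolbutamide and buspirone. LC/MS/MS (MRM) peak area ratios; ke from linear regression of the initial linear phase, t1/2 = ln2/ke.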

Data set [3] in a line: Drug metabolism in human HuH7 cells assessed as carboxylesterase-mediated (S)-isopropyl 2-((S)-(((2R,3R,4R,5R)-5-(4-amino-2-oxopyrimidin-1(2H)-yl)-4-fluoro-3-hydroxy-4-methyltetrahydrofuran-2-yl)methoxy)(phenoxy)phosphoryloxy)propanoate metabolite formation at 50 uM after 48 hrs by LC/MS/MS analysis. The data set is classed as ADME. The note with it: cell-based. In outline: (§1)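 Huh-7 cells plated at 0.35 million/mL in DMEM with 10% FBS (about 1 million per well at dosing) and grown 18 h. At each time point cells were washed with cold saline and lysed in methanol with internal standard. Semiquantified by LC/MS/MS MRM as Δ mean peak-area ratio relative to t0.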

Data set [4] in a line: Acute toxicity in ICR mouse administered as a single dose via oral gavage and observed over 14 days. The note with it: in vivo.
Data set [5] can be described thus: Drug metabolism in human HuH7 cells assessed as carboxylesterase-mediated (S)-2-((S)-(((2R,3R,4R,5R)-5-(4-amino-2-oxopyrimidin-1(2H)-yl)-4-fluoro-3-hydroxy-4-methyltetrahydrofuran-2-yl)methoxy)(hydroxy)phosphoryloxy)propanoic acid metabolite formation at 50 uM after 48 hrs by LC/MS/MS analysis. The format is ADME, cell-based. In outline: as §1
In data set [6] the test system is Mus musculus. The data set is described as follows: Subacute toxicity in ICR mouse assessed as alteration in basic levels of SGOT at 100 to 1000 mg/kg, administered once a day via oral gavage for 14 days. The format is organism-based. The note with it: in vivo, 336 h. An outline of the steps: (§2)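 ICR mice, 22−25 g, 5 per sex per group, gavaged daily for 14 days at 100, 500 or 1000 mg/kg in 30% PEG400/30% Tween 20/20% corn oil/20% water, with a vehicle control group. Observed daily for body weight change, skin and fur, inflammation and necrosis. Animals anesthetized on day 15; organ weights (liver, kidney) taken. Serum SGOT/SGPT compared with controls.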

A short description of data set [7]: Drug metabolism in human HuH7 cells assessed as ((2R,3R,4R,5R)-4-fluoro-3-hydroxy-5-(4-hydroxy-2-oxo-3,4-dihydropyrimidin-1(2H)-yl)-4-methyltetrahydrofuran-2-yl)methyl tetrahydrogen triphosphate metabolite formation at 50 uM after 48 hrs by LC/MS/MS analysis. The data set is classed as ADME, cell-based. The note with it: huh-7, 48 h. An outline of the steps: as §1

A short description of data set [8]: Drug metabolism in human HuH7 cells assessed as nucleoside diphosphate kinase-mediated ((2R,3R,4R,5R)-5-(4-amino-2-oxopyrimidin-1(2H)-yl)-4-fluoro-3-hydroxy-4-methyltetrahydrofuran-2-yl)methyl tetrahydrogen triphosphate metabolite formation at 50 uM after 48 hrs by LC/MS/MS analysis. The data set is classed as ADME, cell-based. In outline: as §1
In the next data set the test system is Huh-7. The data set is described as follows: Cytotoxicity against human HuH7 cells assessed as reduction in cell viability up to 100 uM after 72 hrs by Cell Titer-Fluor Cell assay. The data set is classed as cell-based. The note with it: huh-7, 72 h. In outline:
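Huh7 cells carrying HCV genotype 1b replicon, 8000 per well, in duplicate 3-fold dilution series with 0.5% DMSO final; 72 h at 37 °C, 5% CO2. Viability read by Cell Titer-Fluor fluorescence after 5 min; replicon inhibition read by Bright-Glo luciferase luminescence in the same wells. EC50 and CC50 come from curve fitting.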

Data set [9] can be described thus: Cmax in Beagle dog at 150 mg/kg, administered via oral gavage measured up to 24 hrs post dose by LC/MS/MS analysis. The format is ADME, organism-based, Canis lupus familiaris. On the set-up: dose 150 mg/kg, route oral. The note with it: in vivo. In outline: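 Beagle dogs, 3 per sex, given a single oral gavage dose of 150 mg/kg in 20% w/v hydroxypropyl-β-cyclodextrin in water, 2.5 mL/kg. K2EDTA blood taken by venipuncture at 0.5, 0.75, 1, 2, 4, 6, 8, 12 and 24 h. Plasma extracted with ice-cold acetonitrile, then LC/MS/MS in positive MRM mode with zolpidem as internal standard. Noncompartmental analysis; mean ± SD.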

In data set [10] the test system is Mus musculus. The data set is described as follows: Subacute toxicity in ICR mouse assessed as effect on glomerulus at 100 to 1000 mg/kg, administered once a day via oral gavage for 14 days by hematoxylin/eosin-staining based microscopic analysis. The format is organism-based. The note with it: in vivo, 336 h. In outline:
(§3)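 Same 14-day daily oral gavage design as the subacute study (ICR mice, 5 per sex per group, 100/500/1000 mg/kg or vehicle). Liver and kidney taken after anesthesia on day 15, processed routinely, cut as 5 μm paraffin sections, stained with hematoxylin and eosin and examined microscopically.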

Data set [11] relates to Mus musculus. The data set is described as follows: Subacute toxicity in ICR mouse assessed as effect on hepatic perilobular vein at 100 to 1000 mg/kg, administered once a day via oral gavage for 14 days by hematoxylin/eosin-staining based microscopic analysis. The format is organism-based. To be noted: in vivo, 336 h. In outline:
as §3

In data set [12] the test system is Mus musculus. The data set is described as follows: Subacute toxicity in ICR mouse assessed as effect on renal architecture at 100 to 1000 mg/kg, administered once a day via oral gavage for 14 days by hematoxylin/eosin-staining based microscopic analysis. The format is organism-based. The note with it: in vivo, 336 h. An outline of the steps: as §3
The test system of data set [13] is Mus musculus. The data set is described as follows: Subacute toxicity in ICR mouse assessed as weight change in kidney at 100 to 1000 mg/kg, administered once a day via oral gavage for 14 days. The data set is classed as organism-based. To be noted: in vivo, 336 h. In outline: as §2
Data set [14] in a line: Half life in human liver S9 fraction at 10 uM by LC/MS/MS analysis. The format is ADME. In outline: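 Compound at 10 μM working solution (1% DMSO, 5% MeOH in 100 mM Tris) incubated at 37 °C with human liver S9 at 1 mg protein/mL final. Reactions stopped with cold acetonitrile containing tolbutamide internal standard at 0, 5, 10, 20, 30 and 60 min. Parent measured by LC/MS/MS (MRM) as analyte/IS peak area ratio, given as percent remaining versus 0 min; half-life fitted.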

Data set [15] concerns Mus musculus. The data set can be described thus: Subacute toxicity in ICR mouse assessed as body weight loss at 100 to 1000 mg/kg, administered once a day via oral gavage for 14 days. The note with it: in vivo, 336 h. The format is organism-based. In outline:
as §2

Data set [16] has as its system Mus musculus. The data set can be described thus: Subacute toxicity in ICR mouse assessed as clinical signs of toxicity at 100 to 1000 mg/kg, administered once a day via oral gavage for 14 days. The note with it: in vivo, 336 h. The format is organism-based. In outline:
as §2

The subject of data set [17] is Mus musculus. The data set can be described thus: Subacute toxicity in ICR mouse assessed as effect on appearance of hepatocytes at 100 to 1000 mg/kg, administered once a day via oral gavage for 14 days by hematoxylin/eosin-staining based microscopic analysis. The note with it: in vivo, 336 h. The format is organism-based. In outline: as §3
For data set [18], the system named is Mus musculus. The data set can be described thus: Subacute toxicity in ICR mouse assessed as effect on tubules at 100 to 1000 mg/kg, administered once a day via oral gavage for 14 days by hematoxylin/eosin-staining based microscopic analysis. The data set is classed as organism-based. The note with it: in vivo, 336 h. An outline of the steps:
as §3

Data set [19] has as its system Mus musculus. The data set can be described thus: Subacute toxicity in ICR mouse assessed as macroscopic pathologic findings at 100 to 1000 mg/kg, administered once a day via oral gavage for 14 days. The format is organism-based. To be noted: in vivo, 336 h. An outline of the steps:
as §2

The half-life is the time in which the quantity being followed falls by half. High values mean slow loss, low ones fast loss. The term NOAEL denotes the highest tested level that showed no adverse finding. Broadly, the Cmax is the peak of the concentration-time curve.

Molecules are shown by their SMILES. Bounds are passed on as bounds.

On to `CCCC(=O)Nc1ccn([C@@H]2O[C@H](CO[P@@](=O)(N[C@@H](C)C(=O)OC(C)C)Oc3ccccc3)[C@@H](O)[C@@]2(C)F)c(=O)n1`, for which the Activity result with Mus musculus [1], in the data set on Mus musculus [6], in the data set on Huh-7, in the data set on Mus musculus [10], in the data set on Mus musculus [11] and with Mus musculus [12] was “Non-Toxic” each time. Also, the Activity entry with Mus musculus [13], with Mus musculus [15], with Mus musculus [16], in the data set on Mus musculus [17], in the data set with Mus musculus [18] and with Mus musculus [19] was “Non-Toxic” in each case. This molecule also registered a half-life in data set [2] greater than 231 min. Moreover, the Drug metabolism entry was “Metabolite_Detected” in data set [3], “Metabolite_Detected” in data set [5], “Metabolite_Notdetected” in data set [7] and “Metabolite_Detected” in [8]. In addition, the NOAEL at 336 h in data set [4] was greater than 1800 mg/kg. This molecule also came in with a Cmax in [9] of 51.3 ng/mL. Further, in data set [14], the half-life at 10 µM was found to be 9.6 min.
